Here are results for one compound from paper PMC8994735 (Targeted Oncology, 2021).

SMILES strings stand for the structures. Like-named read-outs stand apart in the source and are kept apart here.

Series [1] relates to East Asian patients with advanced nonhematologic malignancies. Kind of series: Dose-limiting toxicities and MTD/RP2D determination. Type of series: in vivo, human. In outline: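 Standard 3 + 3 escalation with planned levels of 2 and 4 mg once daily and 20 and 30 mg once weekly, oral, in 28-day cycles; intermediate doses and expansion to 12 patients were permitted. DLTs were assessed in cycle 1 and covered grade ≥ 3 nonhematologic toxicity (with specified exceptions), defined hematologic events, and < 75% of planned doses given. Evaluable patients received ≥ 75% of planned doses (21 once daily, three once weekly).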

Series [2] relates to advanced nonhematologic malignancies. Description: Antitumor activity: disease response by RECIST v1.1. Type of series: in vivo, human. In outline: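 Oral dosing once daily (2, 3 or 4 mg) or once weekly (20 or 30 mg) in 28-day cycles. Treatment lasted up to 12 months or until progression, unacceptable toxicity or consent withdrawal. Response was assessed by RECIST v1.1 in the safety analysis set (patients receiving ≥ 1 dose). Analysis was descriptive, with no formal hypothesis testing.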

Series [3] has as its system patients from the United States / Western patients. The following applies: cited from earlier work.

In the case of `CC(C)n1nc(-c2ccc3oc(N)nc3c2)c2c(N)ncnc21` [sapanisertib], in series [1] (4 mg QD cohort), the “DLT of grade 3 stomatitis” value came out at 2 n. In addition, the “Dose-limiting toxicities (patients experiencing DLTs)” value in series [1] (4 mg QD cohort, cycle 1) was “three”. For the same compound, the DLTs entry in series [1] (20 mg QW dose level) and in series [1] (30 mg QW dose level) was “no patients experienced DLTs” each time. Moreover, in series [1] (QD dosing, East Asian patients), the “Maximum tolerated dose (MTD)” value stood at 3 mg. For the same compound, the “Recommended phase 2 dose (RP2D)” value in series [1] (QD dosing, East Asian patients) is given as 3 mg; in series [1] (QW dosing, East Asian patients) it was 30 mg. Moreover, the “Best overall response of progressive disease” value in series [2] (QD arm) is 45%; in series [2] (QW arm), 33%. For the same compound, the entries for the “Clinical benefit rate (CR, PR, or SD of any duration)” value in series [2] (QD arm) and in series [2] (QW arm) were 45% and 67%, respectively. Moreover, the figures for the “Discontinuation due to progressive disease” value in series [2] (QD arm) and in series [2] (QW arm) were 64% and 67%, respectively. Further, the “Patients with stable disease for ≥ 6 months” value in series [2] (all cohorts) is “Three”. Moreover, the “Complete response (CR) or partial response (PR)” value in series [2] (either treatment arm) is listed as “No patients”. In series [2] (heavily pretreated patients, across dosing schedules), the Anti-tumor effect entry is “Moderate anti-tumor effects and a favorable safety profile were observed with sapanisertib in this heavily pretreated patient population”. For the same compound, the Incidence of stomatitis in series [3] (20 or 30 mg QW) is listed as 10%; in series [3] (sapanisertib 2–7 mg QD) it was 35%; in series [3] (sapanisertib 3 or 4 mg QD) it was 18%; in series [3] (sapanisertib 7–40 mg QW) it was 30%.
